In ChEMBL document CHEMBL1938268, “Synthesis, characterization and in vitro biological evaluation of some novel diarylsulfonylureas as potential cytotoxic and antimicrobial agents” (Bioorg Med Chem Lett, 2012):
≈ marks a conversion by molar mass, not a printed value.

Legend:
[1] = Toxicity against Brine shrimp nauplii after 24 hrs; format: organism-based; conditions: artemia salina, in vivo; read-out: ED50
Outline: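 Artemia salina nauplii hatched 38 h in sterile brine (sea salt 38 g/L, pH 8.5) under aeration; 10 nauplii per vial exposed to graded compound concentrations in 5 mL final volume, 37 °C, 24 h under incandescent light. Survivors counted; percent lethality versus vehicle-treated controls; ED50 from probit analysis; podophyllotoxin positive control.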

Bacillus subtilis = assay: Antibacterial activity against Bacillus subtilis NCIM 2063 after 24 hrs by agar well diffusion assay; format: functional; conditions: NCIM 2063, 24 h
Outline: (§1)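 Agar well diffusion per NCCLS; NCIM standard strains. Nutrient agar seeded with 0.1 mL bacterial suspension in sterile 0.85% saline at 10⁵ CFU/mL. Plates in triplicate, 37 0.5 °C, 24 h. MIC taken as lowest concentration giving complete growth inhibition.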

Staphylococcus aureus = assay: Antibacterial activity against Staphylococcus aureus NCIM 2079 after 24 hrs by agar well diffusion assay; format: functional; conditions: NCIM 2079, 24 h; outline: as §1
Micrococcus luteus = assay: Antibacterial activity against Micrococcus luteus NCIM 2155 after 24 hrs by agar well diffusion assay; format: functional; conditions: NCIM 2155, 24 h; outline: as §1
Pseudomonas aeruginosa = assay: Antibacterial activity against Pseudomonas aeruginosa NCIM 2036 after 24 hrs by agar well diffusion assay; format: functional; conditions: NCIM 2036, 24 h; outline: as §1
Klebsiella pneumoniae = assay: Antibacterial activity against Klebsiella pneumoniae NCIM 5082 after 24 hrs by agar well diffusion assay; format: functional; conditions: NCIM 5082, 24 h; outline: as §1
Escherichia coli = assay: Antibacterial activity against Escherichia coli NCIM 2065 after 24 hrs by agar well diffusion assay; format: functional; conditions: NCIM 2065, 24 h; outline: as §1
Proteus vulgaris = assay: Antibacterial activity against Proteus vulgaris NCIM 2813 after 24 hrs by agar well diffusion assay; format: functional; conditions: NCIM 2813, 24 h; outline: as §1
Candida albicans = assay: Antifungal activity against Candida albicans NCIM 3102 after 48 hrs by agar well diffusion assay; format: functional; conditions: NCIM 3102, 48 h
Outline: (§2)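 Fungal spore suspensions in sterile distilled water set to final 10⁶ CFU/mL; 0.1 mL spread on Potato-Dextrose-Agar. NCCLS agar well diffusion with NCIM standard strains: 6 mm wells given 0.1 mL compound diluted in 1% DMSO, final 16 to 512 µg/mL. Triplicate plates held 48 h at 28 0.2 °C. MIC is lowest concentration fully inhibiting growth.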

Aspergillus niger = assay: Antifungal activity against Aspergillus niger NCIM 548 after 48 hrs by agar well diffusion assay; format: functional; conditions: NCIM 548, 48 h; outline: as §2
Aspergillus oryzae = assay: Antifungal activity against Aspergillus oryzae NCIM 643 after 48 hrs by agar well diffusion assay; format: functional; conditions: NCIM 643, 48 h; outline: as §2
Penicillium chrysogenum = assay: Antifungal activity against Penicillium chrysogenum NCIM 738 after 48 hrs by agar well diffusion assay; format: functional; conditions: NCIM 738, 48 h; outline: as §2
Bacillus pumilus = assay: Antibacterial activity against Bacillus pumilus NCIM 2327 after 24 hrs by agar well diffusion assay; conditions: NCIM 2327, 24 h

C=CCOc1ccc(/C=C/C(=O)c2ccccc2NC(=O)NS(=O)(=O)c2ccc(C)cc2)cc1
LC50 at 24 h [1]: 6.11 µg/mL (≈ 12.8 µM) | MIC (Bacillus subtilis): 32 µg/mL (≈ 67.1 µM) | MIC (Staphylococcus aureus): 16 µg/mL (≈ 33.6 µM) | MIC (Micrococcus luteus): 32 µg/mL (≈ 67.1 µM) | MIC (Pseudomonas aeruginosa): 16 µg/mL (≈ 33.6 µM) | MIC (Klebsiella pneumoniae): 16 µg/mL (≈ 33.6 µM) | MIC (Escherichia coli): 32 µg/mL (≈ 67.1 µM) | MIC (Proteus vulgaris): 16 µg/mL (≈ 33.6 µM) | MIC (Candida albicans): 16 µg/mL (≈ 33.6 µM) | MIC (Aspergillus niger): 16 µg/mL (≈ 33.6 µM) | MIC (Aspergillus oryzae): 16 µg/mL (≈ 33.6 µM) | MIC (Penicillium chrysogenum): 16 µg/mL (≈ 33.6 µM) | MIC (Bacillus pumilus): 16 µg/mL (≈ 33.6 µM)

Cc1ccc(S(=O)(=O)NC(=O)Nc2ccccc2C(=O)/C=C/c2ccc(F)cc2)cc1
LC50 at 24 h [1]: 3.96 µg/mL (≈ 9.03 µM) | MIC (Bacillus subtilis): 16 µg/mL (≈ 36.5 µM) | MIC (Staphylococcus aureus): 32 µg/mL (≈ 73 µM) | MIC (Micrococcus luteus): 64 µg/mL (≈ 146 µM) | MIC (Pseudomonas aeruginosa): 32 µg/mL (≈ 73 µM) | MIC (Klebsiella pneumoniae): 16 µg/mL (≈ 36.5 µM) | MIC (Escherichia coli): 32 µg/mL (≈ 73 µM) | MIC (Proteus vulgaris): 16 µg/mL (≈ 36.5 µM) | MIC (Candida albicans): 64 µg/mL (≈ 146 µM) | MIC (Aspergillus niger): 64 µg/mL (≈ 146 µM) | MIC (Aspergillus oryzae): 64 µg/mL (≈ 146 µM) | MIC (Penicillium chrysogenum): 64 µg/mL (≈ 146 µM) | MIC (Bacillus pumilus): 32 µg/mL (≈ 73 µM)

Cc1ccc(/C=C/C(=O)c2ccccc2NC(=O)NS(=O)(=O)c2ccc(C)cc2)cc1
LC50 at 24 h [1]: 15.3 µg/mL (≈ 35.2 µM) | MIC (Bacillus subtilis): 256 µg/mL (≈ 589 µM) | MIC (Staphylococcus aureus): 128 µg/mL (≈ 295 µM) | MIC (Micrococcus luteus): 256 µg/mL (≈ 589 µM) | MIC (Pseudomonas aeruginosa): 256 µg/mL (≈ 589 µM) | MIC (Klebsiella pneumoniae): 256 µg/mL (≈ 589 µM) | MIC (Escherichia coli): 256 µg/mL (≈ 589 µM) | MIC (Proteus vulgaris): 256 µg/mL (≈ 589 µM) | MIC (Candida albicans): 256 µg/mL (≈ 589 µM) | MIC (Aspergillus niger): 256 µg/mL (≈ 589 µM) | MIC (Aspergillus oryzae): 256 µg/mL (≈ 589 µM) | MIC (Penicillium chrysogenum): 256 µg/mL (≈ 589 µM) | MIC (Bacillus pumilus): 256 µg/mL (≈ 589 µM)

COc1ccc(/C=C/C(=O)c2ccccc2NC(=O)NS(=O)(=O)c2ccc(C)cc2)cc1
LC50 at 24 h [1]: 28.1 µg/mL (≈ 62.4 µM) | MIC (Bacillus subtilis): 64 µg/mL (≈ 142 µM) | MIC (Staphylococcus aureus): 128 µg/mL (≈ 284 µM) | MIC (Micrococcus luteus): 128 µg/mL (≈ 284 µM) | MIC (Pseudomonas aeruginosa): 64 µg/mL (≈ 142 µM) | MIC (Klebsiella pneumoniae): 128 µg/mL (≈ 284 µM) | MIC (Escherichia coli): 128 µg/mL (≈ 284 µM) | MIC (Proteus vulgaris): 128 µg/mL (≈ 284 µM) | MIC (Candida albicans): 128 µg/mL (≈ 284 µM) | MIC (Aspergillus niger): 128 µg/mL (≈ 284 µM) | MIC (Aspergillus oryzae): 128 µg/mL (≈ 284 µM) | MIC (Penicillium chrysogenum): 128 µg/mL (≈ 284 µM) | MIC (Bacillus pumilus): 128 µg/mL (≈ 284 µM)

Cc1ccc(S(=O)(=O)NC(=O)Nc2ccccc2C(=O)/C=C/c2cccc(F)c2)cc1
LC50 at 24 h [1]: 4.13 µg/mL (≈ 9.42 µM) | MIC (Bacillus subtilis): 16 µg/mL (≈ 36.5 µM) | MIC (Staphylococcus aureus): 16 µg/mL (≈ 36.5 µM) | MIC (Micrococcus luteus): 64 µg/mL (≈ 146 µM) | MIC (Pseudomonas aeruginosa): 16 µg/mL (≈ 36.5 µM) | MIC (Klebsiella pneumoniae): 64 µg/mL (≈ 146 µM) | MIC (Escherichia coli): 16 µg/mL (≈ 36.5 µM) | MIC (Proteus vulgaris): 64 µg/mL (≈ 146 µM) | MIC (Candida albicans): 64 µg/mL (≈ 146 µM) | MIC (Aspergillus niger): 64 µg/mL (≈ 146 µM) | MIC (Aspergillus oryzae): 64 µg/mL (≈ 146 µM) | MIC (Penicillium chrysogenum): 64 µg/mL (≈ 146 µM) | MIC (Bacillus pumilus): 16 µg/mL (≈ 36.5 µM)

Cc1ccc(S(=O)(=O)NC(=O)Nc2ccccc2C(=O)/C=C/c2ccccc2Cl)cc1
LC50 at 24 h [1]: 12.8 µg/mL (≈ 28.1 µM) | MIC (Bacillus subtilis): 64 µg/mL (≈ 141 µM) | MIC (Staphylococcus aureus): 64 µg/mL (≈ 141 µM) | MIC (Micrococcus luteus): 128 µg/mL (≈ 281 µM) | MIC (Pseudomonas aeruginosa): 64 µg/mL (≈ 141 µM) | MIC (Klebsiella pneumoniae): 128 µg/mL (≈ 281 µM) | MIC (Escherichia coli): 64 µg/mL (≈ 141 µM) | MIC (Proteus vulgaris): 128 µg/mL (≈ 281 µM) | MIC (Candida albicans): 128 µg/mL (≈ 281 µM) | MIC (Aspergillus niger): 128 µg/mL (≈ 281 µM) | MIC (Aspergillus oryzae): 128 µg/mL (≈ 281 µM) | MIC (Penicillium chrysogenum): 128 µg/mL (≈ 281 µM) | MIC (Bacillus pumilus): 64 µg/mL (≈ 141 µM)

Cc1ccc(S(=O)(=O)NC(=O)Nc2ccccc2C(=O)/C=C/c2cccc([N+](=O)[O-])c2)cc1
LC50 at 24 h [1]: 44.5 µg/mL (≈ 95.5 µM) | MIC (Bacillus subtilis): 256 µg/mL (≈ 550 µM) | MIC (Staphylococcus aureus): 256 µg/mL (≈ 550 µM) | MIC (Micrococcus luteus): 256 µg/mL (≈ 550 µM) | MIC (Pseudomonas aeruginosa): 256 µg/mL (≈ 550 µM) | MIC (Klebsiella pneumoniae): 256 µg/mL (≈ 550 µM) | MIC (Escherichia coli): 256 µg/mL (≈ 550 µM) | MIC (Proteus vulgaris): 256 µg/mL (≈ 550 µM) | MIC (Candida albicans): 256 µg/mL (≈ 550 µM) | MIC (Aspergillus niger): 256 µg/mL (≈ 550 µM) | MIC (Aspergillus oryzae): 256 µg/mL (≈ 550 µM) | MIC (Penicillium chrysogenum): 256 µg/mL (≈ 550 µM) | MIC (Bacillus pumilus): 256 µg/mL (≈ 550 µM)
